Results on one compound are retold here after ChEMBL document CHEMBL1255381, “Golgicide A reveals essential roles for GBF1 in Golgi assembly and function” (Nat Chem Biol, 2009).

Type in all cases: cell-based
Common to all, as to conditions: Chlorocebus sabaeus

For assay [1], the system named is Vero. Put plainly: Inhibition of Arf1 in african green monkey Vero cells assessed as rapid COPI redistribution from golgi at 10 ug/ml after 5 mins by immunofluorescence method.
The test system of assay [2] is Vero. Put plainly: Inhibition of Arf1 in african green monkey Vero cells assessed as rapid AP-1 dispersal from golgi membranes at 10 ug/ml after 5 mins by immunofluorescence method.
In assay [3] the test system is Vero. The assay can be described thus: Inhibition of Arf1 in african green monkey Vero cells assessed as rapid GGA3 dispersal from trans golgi network at 10 ug/ml after 5 mins by immunofluorescence method.
Assay [4] has as its system Vero. The assay can be described thus: Inhibition of Arf1 in african green monkey Vero cells overexpressing BIG1 assessed as punctate and diffuse distribution of medial-Golgi marker giantin from golgi at 10 ug/ml after 1 hr by immunofluorescence method.
Assay [5] concerns Vero. The assay can be described thus: Inhibition of GBF1 QNV deleted mutant in african green monkey Vero cells assessed as effect on change in golgi morphology at 10 uM after 1 hr by immunofluorescence method.
For assay [6], the system named is Vero. Put plainly: Inhibition of Arf1 in african green monkey Vero cells expressing GBF1 QNV deleted mutant assessed as effect on change in golgi morphology at 10 ug/ml after 1 hr by immunofluorescence method.
For assay [7], the system named is Vero. Put plainly: Inhibition of GBF1 QNV to AAA mutant in african green monkey Vero cells assessed as effect on change in golgi morphology at 10 uM after 1 hr by immunofluorescence method.
Assay [8] has as its system Vero. The assay can be described thus: Inhibition of Arf1 in african green monkey Vero cells expressing GBF1 QNV to AAA mutant assessed as effect on change in golgi morphology at 10 ug/ml after 1 hr by immunofluorescence method.
The test system of assay [9] is Vero. Put plainly: Inhibition of Arf1 in african green monkey Vero cells assessed as decrease in Arf1-GTP levels at 10 ug/ml after 1 hr. The essentials: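 Vero cells transduced with adenoviral Arf1-V5, alone or with GBF1-ML-HA; next day reseeded, then 45 min at 37°C with medium, BFA 10 µg/ml or compound 10 μM. Lysates pulled down with GGA3 VHS-GAT-GST on glutathione agarose, 30 min 4°C; Arf1-GTP by anti-V5 Western, band densitometry, duplicate experiments averaged.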

The test system of assay [10] is Vero. Put plainly: Restoration of Arf1-GTP levels in african green monkey Vero cells expressing GBF1-M832L mutant at 10 ug/ml after 1 hr.
In assay [11] the test system is Vero. Put plainly: Inhibition of GBF1 in african green monkey Vero cells assessed as inhibition of StxB-SS retrogade transport from endosomes to TGN at 10 uM by immunofluorescence method.
The subject of assay [12] is Vero. The assay can be described thus: Inhibition of Arf1 in african green monkey Vero cells assessed as inhibition of StxB-SS retrogade transport from endosomes to TGN at 10 ug/ml by immunofluorescence method.
Assay [13] deals with Vero. The assay can be described thus: Inhibition of Arf1 in african green monkey Vero cells expressing GBF1-M832L mutant assessed as inhibition of StxB-SS retrogade transport from endosomes to TGN in african green monkey Vero cells at 10 ug/ml by immunofluorescence method.
Assay [14] deals with Vero. Put plainly: Inhibition of GBF1 in african green monkey Vero cells assessed as punctate and diffuse distribution of medial-Golgi marker giantin […] at 10 uM after 1 hr by immunofluorescence method.
Assay [15] has as its system Vero. The assay can be described thus: Induction of GBF1 in african green monkey Vero cells assessed as punctate and diffuse distribution of cis-Golgi marker GM130 from TGN at 10 uM after 1 hr by immunofluorescence method.
Assay [16] deals with Vero. Put plainly: Inhibition of Arf1 in african green monkey Vero cells assessed as punctate and diffuse distribution of medial-Golgi marker giantin at 10 ug/ml after 1 hr by immunofluorescence method.
The test system of assay [17] is Vero. Put plainly: Inhibition of Arf1 in african green monkey Vero cells assessed as punctate and diffuse distribution of cis-Golgi marker GM130 at 10 ug/ml after 1 hr by immunofluorescence method.
Assay [18] relates to Vero. The assay can be described thus: Inhibition of GBF1 in african green monkey Vero cells assessed as tubule formation from trans golgi network and endosomes before its dispersal in african green monkey Vero cells at 10 uM after 1 hr by immunofluorescence method.
In assay [19] the test system is Vero. Put plainly: Inhibition of Arf1 in african green monkey Vero cells assessed as tubule formation from trans golgi network and endosomes before its dispersal at 10 ug/ml after 1 hr by immunofluorescence method.
Assay [20] concerns Vero. Put plainly: Inhibition of Arf1 in african green monkey Vero cells assessed as giantin positive punctate structures in contact with Sec31-positive ER exit site at 10 ug/ml after 1 hr by immunofluorescence method. The essentials:
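Vero cells given BFA 10 μg/ml or compound 10 μM for 60 min, fixed, co-stained for giantin and ER exit site marker Sec31; giantin puncta relative to ERES scored by immunofluorescence.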

Activity calls are given as the source filed them. The rule behind the calls is not given here.

With `C[C@H]1CCC/C=C/[C@@H]2C[C@H](O)C[C@H]2[C@H](O)/C=C/C(=O)O1`, the inhibition entry in the assay on Vero [1], with Vero [2], in the assay on Vero [3], in the assay with Vero [5], in the assay with Vero [7] and in the assay on Vero [9] was “Active” in each case. The inhibition result in the assay on Vero [11], in the assay on Vero [12], with Vero [14], in the assay on Vero [16], in the assay with Vero [17] and in the assay on Vero [19] was “Active” in each case. Also, the inhibition result in the assay on Vero [20] was “Active”. Also, the inhibition result in the assay on Vero [4], with Vero [6], with Vero [8], in the assay with Vero [13] and with Vero [18] was “inactive” throughout. Besides, the outcome in the assay with Vero [10] was inactive. For the same compound, the result in the assay on Vero [15] was Active.
